High-throughput results as filed in PubChem BioAssay.
Compounds with a hit are over-represented: about 3.5% of the library has one in this group of screens.
MrgX1 allo act: positive allosteric modulators of MrgX1, primary screen, HEK293 cells, Fluo-4 calcium flux | AID 588675, 2011 | Mas-related G-protein coupled receptor member X1 (Homo sapiens), Q96LB2 | 0.63% of 310,000 active | B-score at 10 µM | FDSS; active compounds read high;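 active = plate-corrected calcium response at least 3 library SD above typical, normal starting fluorescence, not activating the receptor alone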;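 note: compound read alongside a low EC10 to EC30 dose of BAM8-22 agonist; peak minus trough fluorescence over baseline measured at the second addition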
Target sequence (Q96LB2 whole entry, looked up): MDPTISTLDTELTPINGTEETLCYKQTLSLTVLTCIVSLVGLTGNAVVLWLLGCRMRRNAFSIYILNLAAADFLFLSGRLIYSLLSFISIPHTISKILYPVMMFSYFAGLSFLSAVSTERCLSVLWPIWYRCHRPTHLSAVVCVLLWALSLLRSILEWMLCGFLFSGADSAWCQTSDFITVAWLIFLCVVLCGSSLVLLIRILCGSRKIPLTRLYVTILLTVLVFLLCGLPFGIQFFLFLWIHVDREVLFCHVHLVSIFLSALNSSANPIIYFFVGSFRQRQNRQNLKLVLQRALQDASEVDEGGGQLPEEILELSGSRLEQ
MrgX1 antag: antagonists of human MrgX1 receptor, primary screen, HEK293 cells, Fluo-4 calcium flux; 1.3% of 310,000 active; Mas-related G-protein coupled receptor member X1 (Homo sapiens), Q96LB2; B-score at 10 µM; BAM8-22 antagonism; active compounds read low;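 active = calcium-response B-score plate-corrected more than 3 library SD below zero, starting fluorescence within 5 deviations, no agonist response on first addition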;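 note: peak minus trough fluorescence over baseline after final BAM8-22 challenge near maximal dose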
MrgX1 agonist: agonists of human MrgX1 receptor, primary screen, HEK293 cells, Fluo-4 calcium flux; B-score at 10 µM; AID 588627, 2011; Fluo-4 calcium fluorescence, agonist mode; active compounds read high; 0.44% of 310,000 active;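 active = calcium response B-score plate-corrected fluorescence ratio at least 3 library SD, with starting fluorescence B-score inside 5 SD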
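System: HEK293 cells stably expressing human MrgX1 receptor; Dosing: test compound in the initial addition of three; Schedule: overnight plating, then 30 min 37 °C plus 30 min room-temperature dye loading; Detection: kinetic calcium dye fluorescence, Fluo-4 NW; Controls: per-plate positive and negative controls for Z′ factor.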
RGS4 act: RGS4 potentiators or activators, primary screen, cell-based, HEK293 M3R inducible RGS4, calcium flux; B-score at 10 µM; 0.92% of 310,000 active; carbachol calcium flux Fluo4; active compounds read low;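 active = B-score of the integrated calcium signal more than 4 SD below the library mean, with starting fluorescence not abnormally high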;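 note: negative B-score means reduced calcium response which marks RGS4 activation or potentiation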
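test system = M3R-expressing HEK293 line, RGS4 induced by doxycycline | probe or stimulus = carbachol at ECmax as muscarinic agonist stimulus | timing = dye loading 30 min 37 °C, buffer rest 30 min RT | signal = calcium dye Fluo4 fluorescence | evaluation = B score from integrated fluorescence ratio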
RGS4 inh: RGS4 inhibitors, primary screen, cell-based, HEK293 M3R inducible RGS4, calcium flux | B-score at 10 µM | 0.45% of 310,000 active | Regulator of G-protein signaling 4 (Homo sapiens), P49798 | Fluo-4 calcium flux; active compounds read high; triggered by carbachol at its EC20;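 active = B-score, a plate-corrected calcium signal, over three deviations above library mean, with baseline fluorescence within five deviations of library mean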;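 note: RGS4 expression induced by doxycycline in cells with stable M3 receptor; B-score is computed from the integrated fluorescence ratio over baseline after carbachol; higher B-score means a larger calcium signal and so more RGS4 inhibition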
Target sequence (P49798 whole entry, looked up): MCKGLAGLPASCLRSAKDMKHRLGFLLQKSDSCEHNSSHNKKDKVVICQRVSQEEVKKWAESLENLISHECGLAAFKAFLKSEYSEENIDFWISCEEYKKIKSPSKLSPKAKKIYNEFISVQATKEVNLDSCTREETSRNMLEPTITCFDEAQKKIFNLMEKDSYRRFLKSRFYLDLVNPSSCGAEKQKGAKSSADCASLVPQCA
RGS4 inh valid: enhanced carbachol calcium response, M3R/RGS4 cells, RGS4 inhibitor project, cell-based, validation screen, HEK293 M3R/RGS4, calcium flux; shares compounds with RGS4 inh; carbachol calcium Fluo-4 fluorescence; carbachol added at its EC20; 0 = buffer wells, 100 = carbachol control; calcium response, % at 10 µM; 65% of 1,700 active; AID 492999, 2010;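 active = duplicate-averaged calcium response above the buffer-only control mean plus 5 SD of those controls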;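 note: integrated fluorescence ratio F max minus min over baseline F0; higher response in RGS4-induced cells means RGS4 inhibition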
M3R Ca ctr: carbachol calcium response in non-induced M3R cells, confirmation, counter-screen for RGS4 inhibitor project, cell-based, HEK293 M3R; 20% of 1,900 active; shares compounds with RGS4 inh; activity (percent), % at 10 µM; carbachol calcium Fluo-4; submaximal (EC20) carbachol stimulus; buffer wells 0%, carbachol control wells 100%; call rule not given here;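 note: RGS4 induction absent so cells express M3R without RGS4; higher means more calcium signal and flags a non-specific hit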
M3R basal Ca ctr: signal in non-induced cells without carbachol, RGS4 inhibitor counter-screen | 22% of 1,900 active | shares compounds with RGS4 inh | calcium response (agonist-mode artifact), % at 10 µM | HEK293 M3R/RGS4 non-induced, Fluo-4 calcium, no carbachol; normalised: buffer wells 0%, carbachol wells 100% | AID 493001;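 active = duplicate-averaged calcium rise in uninduced cells above buffer wells' mean plus 5 SD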
Of the large screens only hits and unclear results are named; the others gave an inactive call (follow-up assays come after a bar, where shown).

O=C(CCN1CCOCC1)c1ccc2c(c1)OCCO2	RGS4 inh 21 | RGS4 inh valid 20% | M3R Ca ctr inactive | M3R basal Ca ctr 18%
O=S1(=O)CCC(N=Cc2ccc(-c3ccc(Cl)cc3)o2)C1 (stereo not drawn)	RGS4 inh 5.68 | RGS4 inh valid 7.5% | M3R Ca ctr inactive | M3R basal Ca ctr inactive
O=C(c1ccc(C(=O)N2CCCc3ccccc32)s1)N1CCCc2ccccc21	none
O=C(Nc1nc(-c2cccs2)c(-c2ccccc2)s1)c1ccco1	RGS4 inh 14 | RGS4 inh valid 43% | M3R Ca ctr 52% | M3R basal Ca ctr inactive
O=C(NC(C(=O)N/N=C/c1ccccc1)c1n[nH]c(=O)c2ccccc12)c1ccccc1 (stereo not drawn)	none | RGS4 inh valid inactive | M3R Ca ctr inactive | M3R basal Ca ctr 10%
Cc1ccc(-c2csc(NC(=O)CSc3nc4ccccc4[nH]3)n2)cc1	none (no result: MrgX1 allo act, MrgX1 antag, MrgX1 agonist) | M3R Ca ctr inactive | M3R basal Ca ctr inactive
COc1ccc([N+](=O)[O-])cc1NC(=O)C1CCCCC1C(=O)O (stereo not drawn)	none
CCN(CC)S(=O)(=O)c1cccc(C(=O)Nc2ccc3c(c2)OCO3)c1	none
O=C(CNS(=O)(=O)c1ccccc1)N1CCCC1	none
COc1cc(/C=C2\SC(=S)N(NS(=O)(=O)c3ccccc3)C2=O)cc(OC)c1OC	none
COc1ccc(/C=C/C(=O)NC(=S)NNC(=O)Cc2cccs2)cc1OC	none
NC1=NC(=O)/C(=C/c2ccc(Cl)cc2Cl)S1	none
Cc1ccccc1Nc1c([N+](=O)[O-])cncc1[N+](=O)[O-]	none
O=C(NCCc1ccccc1)c1ccc(CS(=O)Cc2ccc(Cl)cc2)o1 (stereo not drawn)	none
CCc1cccc(CC)c1NC(=S)NCCc1c(C)[nH]c2ccccc12	RGS4 inh 6.2 | RGS4 inh valid 22% | M3R Ca ctr inactive | M3R basal Ca ctr inactive
CCOC(=O)[C@@H]1[C@H]2COc3ccccc3[C@@H]2N2C(=O)N(c3ccc(F)cc3)C(=O)[C@@]12C	none | RGS4 inh valid inactive | M3R Ca ctr 37.5% | M3R basal Ca ctr inactive
Cc1cc(C(=O)Nc2nc3ccc(Cl)cc3s2)nn1C	RGS4 inh 5.01 | RGS4 inh valid 10.5% | M3R Ca ctr inactive | M3R basal Ca ctr inactive
Cc1nn(-c2ccccc2)c(N)c1Sc1cccc([N+](=O)[O-])c1	none
CCOCCCNC(=O)/C(C#N)=C/c1ccc([N+](=O)[O-])o1	MrgX1 allo act 8.4, RGS4 inh 8.1 | RGS4 inh valid 31% | M3R Ca ctr inactive | M3R basal Ca ctr inactive
CCCc1sc(N/N=C/c2ccccn2)nc1-c1ccc(Br)cc1	none | M3R Ca ctr inactive | M3R basal Ca ctr inactive
CCOC(=O)C1CCCN(C(=O)c2cnn3c(C(F)(F)F)cc(-c4ccccc4)nc23)C1 (stereo not drawn)	none
Cc1ccc(C)c(OCc2cc(C(=O)N3CC[C@H](O)C3)no2)c1	none
Cc1nc(-c2nc(-c3c(C(=O)NNC(=O)c4ccc(Cl)cc4)noc3C)cs2)cs1	none
NC(=O)c1ccc(Oc2ncc(C(F)(F)F)cc2Cl)cc1	none
O=C(COc1ccc(Cl)cc1)NCCCNC(=O)c1ccccn1	none
O=C(/C=C/c1cccnc1)c1ccc([N+](=O)[O-])cc1	RGS4 inh 6.05 | RGS4 inh valid 43.0% | M3R Ca ctr 54.5% | M3R basal Ca ctr inactive
O=C(COc1ccc(Cl)cc1Cl)N1CCN(c2ccccn2)CC1	none
COCc1cc(N2CCOCC2)nc(-c2ccccc2)n1	none
CCN(CC(=O)NC(C)C)Cc1nc2c(Br)cc(Br)cc2c(=O)[nH]1	RGS4 inh 5 | RGS4 inh valid 25% | M3R Ca ctr inactive | M3R basal Ca ctr 12%
CCn1c(=O)n(CC)c2cc(N3CCCC3)c(NC(=O)c3ccc(C)c([N+](=O)[O-])c3)cc21	none
Cc1ccc(C2=NN(C(=S)Nc3ccccc3)C(c3ccco3)C2)cc1 (stereo not drawn)	none
CCOC(=O)[C@@H]1[C@H]2COc3ccc(Br)cc3[C@H]2N2C(=O)N(c3cccc(Cl)c3)C(=O)[C@]12C	none | RGS4 inh valid inactive | M3R Ca ctr inactive | M3R basal Ca ctr inactive
CCOC(=O)[C@@H]1[C@H]2COc3ccccc3[C@@H]2N2C(=O)N(c3ccc(OC)cc3)C(=O)[C@@]12C	none | RGS4 inh valid inactive | M3R Ca ctr inactive | M3R basal Ca ctr inactive
OCc1ccc(-c2nn(Cc3ccccc3)c3ccccc23)o1	RGS4 inh 5.1 | RGS4 inh valid 6.0% | M3R Ca ctr inactive | M3R basal Ca ctr inactive
CCSc1nc2ccccc2n1C(=O)/C=C\c1ccc(OC)c(OC)c1	RGS4 inh 14 | RGS4 inh valid 22% | M3R Ca ctr 76% | M3R basal Ca ctr 7.5%
Cc1nc2sc3c(c2c(=O)n1/N=C/c1ccco1)CCCC3	none
N/C(Cc1ccc([N+](=O)[O-])cc1)=N\OC(=O)Cc1ccccc1	none
COc1ccc(C(=O)N(C)Cc2ccon2)cc1OC1CCN(C(C)C)CC1	none
CN1CCN(C(=O)c2cc3c(s2)-c2ccccc2S(=O)(=O)C3)CC1	none
CCOc1cc(/C=C2\C(=O)ON=C2c2ccccc2)ccc1OC	RGS4 inh 25 | RGS4 inh valid 32% | M3R Ca ctr inactive | M3R basal Ca ctr 50%
COC(=O)c1ccc(CSc2nnc3nc(C)cc(C)n23)cc1	none
C[N+]1(CC(O)c2ccccc2)CCCCCC1 (stereo not drawn)	none
CC1=NN(c2cccc(C(=O)O)c2)C(=O)/C1=C\C=C/c1ccccc1	RGS4 inh 34.3 (no result: MrgX1 allo act, MrgX1 antag, MrgX1 agonist) | RGS4 inh valid 80.0% | M3R Ca ctr 59.0% | M3R basal Ca ctr inactive
